# Data as given in article PMC6294321 (Molecular cell, 2018).
# Where no end group is shown, it is not given here.
# T1: GST-tagged KLHDC2 (kelch repeat domain, WT) (Homo sapiens, UniProt Q9Y2U9)
# T1 sequence (Q9Y2U9 1-362): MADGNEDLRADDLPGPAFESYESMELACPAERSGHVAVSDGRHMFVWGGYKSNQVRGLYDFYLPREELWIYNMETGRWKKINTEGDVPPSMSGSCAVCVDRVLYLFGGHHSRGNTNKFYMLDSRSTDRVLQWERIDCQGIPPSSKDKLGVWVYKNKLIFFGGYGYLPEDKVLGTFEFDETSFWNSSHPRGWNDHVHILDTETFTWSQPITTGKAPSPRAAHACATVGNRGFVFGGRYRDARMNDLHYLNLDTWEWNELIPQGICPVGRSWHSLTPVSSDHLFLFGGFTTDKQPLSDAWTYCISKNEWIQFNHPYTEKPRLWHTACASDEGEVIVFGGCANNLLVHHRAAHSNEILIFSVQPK
# T2: GST-KLHDC2 (kelch repeat domain, amino acid 1-362) (human, UniProt Q9Y2U9 1-362)
# T2 sequence (looked up): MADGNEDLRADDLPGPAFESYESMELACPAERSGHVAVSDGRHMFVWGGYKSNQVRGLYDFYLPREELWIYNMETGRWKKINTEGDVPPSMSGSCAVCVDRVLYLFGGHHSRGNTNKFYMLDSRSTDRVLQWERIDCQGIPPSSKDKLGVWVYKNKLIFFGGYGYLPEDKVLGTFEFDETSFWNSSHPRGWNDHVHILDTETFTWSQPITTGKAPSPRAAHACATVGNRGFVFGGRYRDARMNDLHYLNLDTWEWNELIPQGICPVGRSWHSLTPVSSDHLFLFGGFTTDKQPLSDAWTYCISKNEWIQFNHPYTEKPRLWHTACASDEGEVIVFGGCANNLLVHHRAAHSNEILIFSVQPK
# T3: GST-KLHDC2 R241K (kelch repeat domain) (human, UniProt Q9Y2U9 1-362, R241K)
# T3 sequence (looked up): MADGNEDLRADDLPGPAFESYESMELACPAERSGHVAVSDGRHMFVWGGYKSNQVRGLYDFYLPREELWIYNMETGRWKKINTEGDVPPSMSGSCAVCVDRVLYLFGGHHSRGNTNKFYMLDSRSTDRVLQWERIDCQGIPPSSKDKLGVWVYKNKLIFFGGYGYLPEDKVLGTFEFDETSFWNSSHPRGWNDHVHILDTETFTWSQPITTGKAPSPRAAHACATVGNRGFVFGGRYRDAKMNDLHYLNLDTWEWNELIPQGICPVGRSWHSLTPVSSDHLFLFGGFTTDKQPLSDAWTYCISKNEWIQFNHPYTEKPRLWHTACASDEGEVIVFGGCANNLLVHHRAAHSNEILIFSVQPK
# Experiments:
# [1] = target: GST-KLHDC2 (kelch repeat domain, amino acid 1-362) (human) (UniProt Q9Y2U9); assay: AlphaScreen or HTRF
# [2] = target: T1, GST-tagged KLHDC2 (kelch repeat domain, WT); assay: AlphaScreen competition assay, wild type KLHDC2; format: binding; conditions: USP1 vs SelK 8 aa peptide
# Summary of the method: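 Human KLHDC2 kelch domain (aa 1–362), GST-tagged, was expressed in baculovirus-infected Hi5 cells. It was purified by glutathione agarose, Q Sepharose and Superdex-200. The assay used 0.12 nM protein on anti-GST acceptor beads and 1.7 nM biotinylated 12 aa SelK peptide on streptavidin donor beads, 5 μg/ml beads. Buffer: HEPES pH 7.5, NaCl, TCEP, Tween-20, BSA. Competitor peptides ran 2 nM–3 mM, in triplicate; IC50 by non-linear fitting.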
# [3] = target: GST-KLHDC2 R241K (kelch repeat domain) (human) (UniProt Q9Y2U9); assay: AlphaScreen or HTRF
# [4] = target: T2, GST-KLHDC2 (kelch repeat domain, amino …); assay: AlphaScreen or HTRF
# [5] = target: T3, GST-KLHDC2 R241K (kelch repeat domain); assay: AlphaScreen or HTRF
# [6] = target: T2, GST-KLHDC2 (kelch repeat domain, amino …); assay: BLI
molecule,measurement,setting,value
"diglycine (2 aa SelK degron peptide, label-free)",Kd,[1],360000 nM
EAIGLLGG-OH [USP1-NTD degron peptide],fold lower potency/affinity vs SelK,[2],about 7 fold
8 aa USP1-NTD C-end degron peptide,IC50,[1],69.5 nM
same,IC50,[3],62600 nM
"LRGPSPPPMAGG (peptide, UniProt Q9Y6D0 80-91, looked up) [12 aa SelK degron peptide (label-free)]",IC50,[4],~3 nM
"PPMAGG (peptide, UniProt Q9Y6D0 86-91, looked up) [6 aa SelK degron peptide (label-free)]",binding result,[4],binds
"SPPPMAGG (peptide, UniProt Q9Y6D0 84-91, looked up) [8 aa SelK C-end degron peptide (label-free, wild type)]",IC50,[5],5900 nM
"SPPPMAGG-NH2 (peptide, UniProt Q9Y6D0 84-91, looked up) [8 aa SelK degron peptide, C-terminally amidated]",fold decrease in affinity against the unmodified 8 aa peptide,[4],~1000 fold
"LRGPSPPPMAGG (peptide, UniProt Q9Y6D0 80-91, looked up, also: biotin, position not given here) [biotinylated 12 aa SelK degron peptide]",Kd,[6],~4 nM
